Rad51 HR inh = Rad51 (human) homologous recombination inhibition; hRad51 DNA strand exchange, fluorescence dequenching; inhibition, % at 10 µM; hit rate 0.085% among 200,000; AID 1385;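 active = inhibition above 40% at the single screening dose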
Target sequence (Q06609 whole entry, looked up): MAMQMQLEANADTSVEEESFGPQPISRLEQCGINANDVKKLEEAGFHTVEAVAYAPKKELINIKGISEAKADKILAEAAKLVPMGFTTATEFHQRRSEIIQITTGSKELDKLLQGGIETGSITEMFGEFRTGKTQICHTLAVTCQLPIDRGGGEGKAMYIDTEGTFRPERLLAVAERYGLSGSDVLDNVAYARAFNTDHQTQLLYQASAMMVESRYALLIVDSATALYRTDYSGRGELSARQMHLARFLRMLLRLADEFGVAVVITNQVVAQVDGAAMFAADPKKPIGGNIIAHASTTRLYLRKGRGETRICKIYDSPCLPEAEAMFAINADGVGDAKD
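Assay system: Human Rad51 nucleoprotein filaments preassembled on unlabelled ssDNA | Reagent: Donor/quencher-labelled 47-bp dsDNA substrate | Doses: One concentration, 10 µM final | Times: 37 °C 15-min filament assembly, 30-min compound preincubation, 15-min exchange | Technique: Fluorescein emission 520 nm, excitation 485 nm | Benchmarks: Plate control and blank wells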
NPY-Y1 PAM-ag = potentiates or activates human NPY-Y1 receptor; AID 1304; hit rate 0.37% among 220,000; activation, % at 3.6 µM; NPY-Y1 expressing cells, potentiator/agonist activation; P25929; in the data active = activation above about 33%, passing the limit was not always enough;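 also: cells stimulated with NPY at EC10 then isoproterenol at EC100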
NPY-Y2 antag = NPY-Y2 (human) receptor antagonism | P49146 | NPY-Y2 expressing cells, antagonist mode | inhibition, % at 2.7 µM | hit rate 0.99% among 140,000 | AID 793; in the data active = inhibition above about 17%
Measles CPE = protection of cells from measles virus. Measles virus-infected cells, CPE protection, absorbance. protection (pct of control), % at 4 µM. hit rate 1.5% among 140,000. AID 841; in the data active = protection mostly above about 24%, no sharp cut-off; inactive = mostly below about 26%
NPY2 pot ag = potentiates or activates human NPY-Y2 receptor; P49146; cells expressing NPY-Y2, potentiator/agonist read-out; activation, % at 3.6 µM; hit rate 0.45% among 220,000; AID 1359; in the data active = activation above about 27%;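 also: cells stimulated with NPY near EC25 plus isoproterenol at EC100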
NPY-Y1 antag = NPY-Y1 (human) receptor antagonism. P25929. HEK293-CNG Y1 cells, membrane potential fluorescence; NPY at EC95, then isoproterenol. inhibition, % at 3.6 µM. hit rate 1% among 200,000;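 active = inhibition above the campaign mean inhibition of all tested compounds plus 3 SD, cut at about 20% in these data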
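Assay system: HEK293 Y1/CNG channel cell line; Doses: single compound dose of 3.6 µM, 0.4% DMSO; Timing: dye 3 h, compound 60 min room temperature, stimulation 45 min; Technique: Membrane-potential fluorescent dye readout; Measure: % inhibition of NPY effect.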
Numbers stand for hits; - = inactive; . = no result given. Only some compounds are listed: those with a hit (about 2.8% of all), similar ones and a draw of the others.

SMILES	Rad51 HR inh	NPY-Y1 PAM-ag	NPY-Y2 antag	Measles CPE	NPY2 pot ag	NPY-Y1 antag
CC(C)[C@H](NC(=O)NCCc1ccc(F)cc1)C(=O)O	-	-	-	78	-	-
Cc1ccc(NC(=O)c2cc(-c3cccs3)on2)cc1C	-	-	.	.	-	-
Cc1ccn2c(Nc3ccccc3C)c(-c3ccccn3)nc2c1	-	41	.	.	30	-
COc1ccc(-c2cc(C(F)F)n3ncc(C(=O)NCC4CCCO4)c3n2)cc1 (centres undefined)	-	-	29	-	-	29
O=C(CSc1ncnc2sc3c(c12)CCCC3)c1ccco1	-	-	-	46	-	-
CCOC(=O)c1nn(-c2cccc(C)c2)c2nc(-c3ccccc3)c(C#N)c(=O)n12	-	-	-	-	-	-
COCCn1c(NCc2ccco2)nc2c1c(=O)[nH]c(=O)n2C	-	-	.	.	-	-
Cn1c(-c2ccccc2)cnc1SCC(=O)N1CCCCC1	-	-	-	18	-	-
Cc1nn(Cc2cccc(C(=O)N3N=C(C(F)F)CC3(O)C(F)F)c2)c(C)c1[N+](=O)[O-] (centres undefined)	-	-	-	42.3	-	-
CCOC(=O)C(Cc1ccccc1)C(=O)Nc1cccc(C)c1 (centres undefined)	-	-	-	-	-	-
O=C(Nc1cccnc1)c1ccc(COc2ccccc2Cl)o1	-	-	-	-	-	-
Cc1cc(Br)ccc1OCC(=O)NNC(=O)c1cnccn1	.	-	-	37	-	-
CCCCCOc1ccc(Br)cc1CSC(=N)N	-	-	35	-	-	46
O=c1oc2cc(OCc3c(F)cccc3Cl)ccc2cc1-c1ccccn1	-	-	-	46	-	-
Cc1ccc(S(=O)(=O)N2CC3CCCN3c3ccc(C(F)(F)F)cc32)cc1 (centres undefined)	-	-	-	-	28	-
CCc1ccc(C(C(=O)NC(C)(C)CC)N(Cc2ccco2)C(=O)Cn2nnc3ccccc32)cc1 (centres undefined)	-	-	51	-	-	54
O=C(NCc1nc2ccccc2[nH]1)c1cc2ccccc2oc1=O	-	-	-	86	-	-
O=C(N1CCN(c2ccc(F)cc2)CC1)C12CC3CC(CC(C3)C1)C2	-	-	-	-	-	-
O=S(=O)(c1ccc(F)cc1)N1CC2CCCN2c2ccc(C(F)(F)F)cc21 (centres undefined)	-	64	-	-	44	-
CCN(CC)S(=O)(=O)c1ccc2[nH]cc(C(=O)NCCCN3CCCCC3)c(=O)c2c1	.	-	-	-	-	-
COc1cc(COCC(O)CN2CCN(CCN3C(=O)c4cccc5cccc(c45)C3=O)CC2)cc(OC)c1OC (centres undefined)	.	-	-	-	-	-
COc1ccc(C(=O)NCC(=O)OCC(=O)c2ccc3c(c2)NC(=O)CO3)cc1	-	-	.	.	-	-
CCOC(=O)c1sc(=S)n(-c2ccccc2OC)c1N	-	-	-	-	-	-
CCNC(=S)SCCOc1ccccc1C	-	-	-	-	-	-
O=C(CN1CCCCC1)Nc1ccc(F)c(Cl)c1	-	-	-	56.0	-	-
SMILES	Rad51 HR inh	NPY-Y1 PAM-ag	NPY-Y2 antag	Measles CPE	NPY2 pot ag	NPY-Y1 antag
C=CCSC(=C(C#N)C#N)c1cc2c([nH]1)CCCC2	-	35	-	-	43	-
O=C(COC(=O)c1ccccc1Cl)NC(=O)NCc1ccccc1	-	-	-	68.3	-	-
Cc1ccc(CNC(=O)C23CN(Cc4ccccc4)CC2C(c2ccc([N+](=O)[O-])cc2)=NO3)cc1 (centres undefined)	-	-	-	41	-	-
CCCCC(=O)NC(=S)Nc1c(C)cc(Br)cc1C	-	-	-	-	-	-
COc1ccc(C(CNC(=O)c2cc3ccccc3cc2OC)N2CCCC2)cc1 (centres undefined)	.	-	18	-	-	28
CCCC(NC(=O)c1c(C)noc1C)C12CC3CC(CC(C3)C1)C2 (centres undefined)	-	-	.	.	-	-
COc1ccc(C(CC(=O)N2CCN(c3ccccc3)CC2)c2c(OC)cc(OC)c3ccc(=O)oc23)cc1 (centres undefined)	-	.	.	.	.	.
CCN(CC)S(=O)(=O)c1cccc(C(=O)Nc2ccccc2C(=O)N2CCOCC2)c1	-	-	-	47	-	-
N#CC(C#N)=c1ccc2c(c1)NC1(CCCCC1)N=2	-	41	-	-	44	-
CC1CCC(C(C)C)C(OCC(O)CNC(C)(C)C)C1 (centres undefined)	-	106	.	.	99	-
Cc1nc(-c2cccnc2)sc1C(=O)Nc1ccc(Cl)cc1	-	-	-	33	-	-
FC(F)(F)c1nnc2ccc(N3CCCCCC3)nn12	-	-	-	-	-	-
Cc1ccc(NC(=O)C2OCCc3ccccc32)cc1Cl (centres undefined)	.	-	.	.	-	-
COc1ccc(CNn2c(-c3ccccc3F)nc3ccccc3c2=O)cc1OC	-	-	.	.	-	-
Cc1cccc(Oc2ccc(S(=O)(=O)N3CCCCC3)cc2N)c1	-	-	.	.	-	-
CCc1nc2sccc2c(=O)[nH]1	-	-	.	.	-	-
COc1ccc(S(=O)(=O)N2CCc3cc(OC)c(OC)cc3C2)cc1	-	-	.	.	-	.
CC(C)CCCCCCNC(=S)Nc1ccc(S(=O)(=O)N2CCOCC2)cc1	-	-	-	-	-	-
Cc1nc(N)sc1C(=O)Nc1ccccc1	-	-	-	35	-	-
COC(=O)c1ccccc1NC(=O)/C=N/O	.	-	-	44	-	-
Cc1nn(Cc2cccc(C(N)=O)c2)c(C)c1Br	-	-	.	.	-	.
O=C(CN1CCCCCC1)Nc1ccc(F)c(F)c1	-	-	-	-	-	-
COc1cccc(Cc2n[nH]c(=S)n2Cc2ccco2)c1	-	-	.	.	-	.
CC(C)(C)CC(=O)Nc1nnc(SCC(=O)Nc2ccccc2F)s1	-	-	.	.	-	21
Cc1ccc(S(=O)(=O)NNC(=O)C(O)(c2ccccc2)c2ccccc2)cc1	-	-	-	-	-	-
O=S(Cc1ccccc1)CC(O)(c1ccccc1)c1ccccc1 (centres undefined)	-	-	-	-	-	-
Cc1ccc([N+](=O)[O-])cc1NC(=O)C[n+]1ccccc1	-	-	.	.	-	-
c1ccc2c(c1)CCN(c1nc(CN3CCOCC3)nc3sc4c(c13)CCCC4)C2	-	-	23	-	-	23
COc1ccc(S(=O)(=O)N2CCCN(CC(=O)Nc3ccc(OC)c(Cl)c3)CC2)cc1	.	-	18.1	-	-	38.5
CCOC(=O)c1c(NC(=O)C2C3CCC(O3)C2C(=O)O)sc(C)c1-c1ccc(F)cc1 (centres undefined)	-	-	-	-	-	-
